The target of assay [1] is T1, C-C chemokine receptor type 1 (Homo sapiens, UniProt P32246).
T1 sequence (P32246 whole entry): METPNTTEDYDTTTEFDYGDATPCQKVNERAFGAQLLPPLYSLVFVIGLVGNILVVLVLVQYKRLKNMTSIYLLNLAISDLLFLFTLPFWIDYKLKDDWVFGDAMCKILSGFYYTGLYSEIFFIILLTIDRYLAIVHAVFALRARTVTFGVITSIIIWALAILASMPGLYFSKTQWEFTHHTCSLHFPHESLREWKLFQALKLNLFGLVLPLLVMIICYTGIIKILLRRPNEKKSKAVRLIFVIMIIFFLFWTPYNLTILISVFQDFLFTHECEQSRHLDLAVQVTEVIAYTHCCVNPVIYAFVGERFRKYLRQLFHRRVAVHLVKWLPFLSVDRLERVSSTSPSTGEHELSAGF
Nature of the assay: Antagonist activity at human CCR1 receptor expressed in THP1 cells assessed as human MIP-1-alpha-stimulated intracellular calcium level by FLIPR assay. It counts as functional, cell-based, THP-1. Put shortly:
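THP-1 cells in RPMI-1640 at 2 × 10⁶/ml, mixed 1:1 with calcium dye buffer, loaded 30 min at 37 °C with 2.5 mM probenecid. Cells spun down, resuspended in RPMI-1640 with 0.1% BSA and plated at 1.5 × 10⁵/well with or without compound. Stimulated with 5 nM human MIP-1α; intracellular Ca²⁺ change read by FLIPR. IC50, mean of at least two independent experiments.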
For orientation: Calcium assays in cells follow changes in intracellular calcium, usually with a dye or a luminescent sensor.

Assay [2] has as its target T1, C-C chemokine receptor type 1. Nature of the assay: Displacement of [125I]MIP1-alpha from human CCR1 receptor expressed in THP1 cells. In kind it is cell-based, THP-1. Put shortly:
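THP-1 cells expressing CCR1, washed in PBS, at 5 × 10⁶/ml with compound or vehicle and 50 pM human [¹²⁵I]MIP-1α. Binding buffer: 50 mM Hepes pH 7.4, 5 mM MgCl₂, 1 mM CaCl₂, 0.5% BSA. Incubated 90 min at room temperature, then filtered on PEI-coated glass fibre and washed with buffer plus 0.5 M NaCl. Bound counts by scintillation. IC50, mean of triplicates in one experiment.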
A general note: In a radioligand displacement assay an active substance lowers the binding of a labelled ligand.

The nature of assay [3]: Selectivity for human CCR1 receptor over CCR4 receptor.
Another assay has as its system THP-1. Briefly: Inhibition of CCL3-induced chemotaxis in human THP1 cells after 2 hrs. It counts as functional, cell-based. Particulars: THP-1, 2 h. Put shortly: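 Calcein-labelled THP-1 cells washed in RPMI-1640 and resuspended at 5 × 10⁶/ml. Preincubated 30 min at 37 °C with compound or DMSO, then placed above a 5 µm polycarbonate filter in a Boyden chamber. The lower wells held 0.5 nM human MIP-1α with or without compound. Chamber incubated 2 h at 37 °C.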

Consider twelve compounds from ChEMBL document CHEMBL1143879, “Identification of novel series of human CCR1 antagonists” (Bioorg Med Chem Lett, 2008).

The IC50 is the point on the concentration scale where inhibition reaches its midpoint.

With `O=S(=O)(c1ccccc1)N1CCC(N2CCC(O)(c3ccc(Cl)cc3)CC2)CC1`, the IC50 was 1240 nM in assay [1] and 1270 nM in assay [2]. Moreover, the Selectivity ratio in assay [3] was > 100.

With `O=S(=O)(NCCCN1CCC(O)(c2ccc(Cl)cc2)CC1)c1ccccc1-c1cccs1`, the figures for the IC50 (in assay [1]; in assay [2]; in the assay with THP-1) were 230 nM, 240 nM and 296 nM, respectively. Besides, in assay [3], the Selectivity ratio was > 100.

As to `O=S(=O)(NCCCN1CCC(O)(c2ccc(Cl)cc2)CC1)c1ccccc1-c1ccccc1`, the values for the IC50 (in assay [1]; in assay [2]; in the assay on THP-1) were 84 nM, 600 nM and 151 nM, respectively.

Consider `O=S(=O)(c1ccccc1Br)N1CCC(N2CCC(O)(c3ccc(Cl)cc3)CC2)CC1`, for which the IC50 is 90 nM in assay [1], 90 nM in assay [2] and 42 nM in the assay on THP-1. The Selectivity ratio in assay [3] is > 100.

Turning to `O=S(=O)(c1ccccc1Cl)N1CCC(N2CCC(O)(c3ccc(Cl)cc3)CC2)CC1`, the values for the IC50 (in assay [1]; in assay [2]; in the assay on THP-1) were 130 nM, 200 nM and 183 nM, respectively.

For the compound `CSc1ccc(C2(O)CCN(C3CCN(S(=O)(=O)c4ccccc4Cl)CC3)CC2)cc1`, the IC50 is 7980 nM in assay [1] and > 10000 nM in assay [2].

On to `CC1CC(N2CCC(O)(c3ccc(Cl)cc3)CC2)CCN1S(=O)(=O)c1ccccc1Br` (stereo unspecified), for which the 50% inhibitory concentration (IC50) in assay [1] is 120 nM; in assay [2], 220 nM.

Regarding `O=S(=O)(NCCCN1CCC(O)(c2ccc(Cl)cc2)CC1)c1cccc(Cl)c1Cl`, the results for the IC50 in assay [1] and in assay [2] were 350 nM and 510 nM, respectively.

With `Cc1ccccc1S(=O)(=O)N1CCC(N2CCC(O)(c3ccc(Cl)cc3)CC2)CC1`, the IC50 in assay [1] was found to be 180 nM; in assay [2], 500 nM.

In the case of `O=S(=O)(NCCCN1CCC(O)(c2ccc(Cl)cc2)CC1)c1cccc2ccccc12`, the IC50 in assay [1] stood at 180 nM; in assay [2], 680 nM.

With `Cc1cccc(Cl)c1S(=O)(=O)NCCCN1CCC(O)(c2ccc(Cl)cc2)CC1`, the figures for the IC50 in assay [1] and in assay [2] were 40 nM and 90 nM, respectively.

In the case of `COc1ccc(S(=O)(=O)NCCCN2CCC(O)(c3ccc(Cl)cc3)CC2)cc1`, the results for the IC50 in assay [1] and in assay [2] were 830 nM and 3880 nM, respectively.
